# Activity calls are given as the source filed them. The rule behind the calls is not given here.
# How the values were obtained:
# [1] = molecular target: Cyclin-dependent kinase 2 (Homo sapiens, UniProt P24941); experiment: Inhibition of human recombinant full length C-terminal His6-tagged CDK2 expressed in baculovirus infected Sf21 insect cells using fluorescence substrate after 60 mins by caliper off-chip incubation mobility shift assay
# [2] = molecular target: Insulin-like growth factor 1 receptor (Homo sapiens, UniProt P08069); experiment: Inhibition of human recombinant N-terminal His6-tagged IGF-1R using fluorescence substrate after 80 mins by caliper off-chip incubation mobility shift assay
# [3] = Oral bioavailability in Wistar Han rat at 3 umol/kg; type: ADME, organism-based; conditions: in vivo
# [4] = molecular target: T1, Dual specificity tyrosine-phosphorylation-regulated kinase 1B (Homo sapiens, UniProt Q9Y463); experiment: Inhibition of human full length C-terminal c-Myc tagged Dyrk1B phosphorylation overexpressed in monkey COS1 cells after 5 hrs by ELISA; type: cell-based, COS-1
# [5] = molecular target: T1, Dual specificity tyrosine-phosphorylation-regulated kinase 1B; experiment: Inhibition of recombinant Dyrk1B (unknown origin) using FITC-Asp-His-Thr-Gly-Phe-Leu-Thr-Glu-Tyr-Val-Ala-Thr-Arg-NH2 as substrate after 60 mins
# [6] = Intrinsic clearance in Wistar Han rat hepatocytes assessed per 10^6 cells; type: ADME, cell-based, Hepatocyte; conditions: read-out: CLH
# In short: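 Intrinsic clearance in Wistar Han rat hepatocytes, expressed as μL/min/1 × 10⁶ cells.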
# [7] = Clearance in Wistar Han rat plasma at 2 umol/kg; type: ADME, cell-free
# [8] = Aqueous solubility of the compound at pH 7.4; type: physicochemical; conditions: buffer
# [9] = tested on: A-375; experiment: Cytotoxicity against human A375 cells at 1.33 uM after 72 hrs by calcein green AM/propidium iodide staining-based assay in presence of AZD6244 relative to control; type: functional, cell-based
# In short: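 A375 melanoma cells treated with AZD6244 with or without Dyrk1B inhibitor at 1.33 μM for 72 h. Viability by calcein green AM and propidium iodide staining; percentage of dead cells is mean and SEM of at least two separate experiments.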
# [10] = Clearance in Wistar Han rat blood at 2 umol/kg; type: ADME, tissue-based; conditions: whole blood
# [11] = organism: Homo sapiens; experiment: Selectivity ratio of IC50 for human recombinant N-terminal His6-tagged IGF-1R to IC50 for recombinant Dyrk1B (unknown origin)
# [12] = molecular target: Dual specificity tyrosine-phosphorylation-regulated kinase 1A (Homo sapiens) (UniProt Q13627); experiment: Inhibition of Dyrk1A (unknown origin) at 1 uM
# In short: (§1)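 Kinase panel of 124 kinases; single test concentration of 1 μM.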
# [13] = molecular target: T2, Dual specificity tyrosine-phosphorylation-regulated kinase 2 (Homo sapiens) (UniProt Q92630); experiment: Inhibition of Dyrk2 (unknown origin) at 1 uM; in short: as §1
# T2 sequence (whole entry): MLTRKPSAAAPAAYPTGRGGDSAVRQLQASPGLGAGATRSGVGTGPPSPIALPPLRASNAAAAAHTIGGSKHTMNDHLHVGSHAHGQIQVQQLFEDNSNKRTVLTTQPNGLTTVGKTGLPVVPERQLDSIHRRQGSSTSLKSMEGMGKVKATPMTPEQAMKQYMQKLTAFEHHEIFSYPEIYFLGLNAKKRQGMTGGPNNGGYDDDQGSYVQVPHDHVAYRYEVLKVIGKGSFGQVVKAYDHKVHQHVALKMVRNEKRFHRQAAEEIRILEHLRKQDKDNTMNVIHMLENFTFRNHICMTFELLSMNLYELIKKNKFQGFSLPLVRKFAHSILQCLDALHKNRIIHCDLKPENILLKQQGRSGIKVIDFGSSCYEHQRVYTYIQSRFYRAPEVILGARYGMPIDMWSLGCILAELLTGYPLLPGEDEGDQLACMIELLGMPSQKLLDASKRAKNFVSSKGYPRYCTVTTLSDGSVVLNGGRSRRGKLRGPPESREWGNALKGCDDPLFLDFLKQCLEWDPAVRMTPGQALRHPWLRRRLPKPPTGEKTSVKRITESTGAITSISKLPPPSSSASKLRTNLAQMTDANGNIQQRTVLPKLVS
# [14] = molecular target: T3, Dual specificity tyrosine-phosphorylation-regulated kinase 3 (Homo sapiens) (UniProt O43781); experiment: Inhibition of Dyrk3 (unknown origin) at 1 uM; in short: as §1
# T3 sequence (whole entry): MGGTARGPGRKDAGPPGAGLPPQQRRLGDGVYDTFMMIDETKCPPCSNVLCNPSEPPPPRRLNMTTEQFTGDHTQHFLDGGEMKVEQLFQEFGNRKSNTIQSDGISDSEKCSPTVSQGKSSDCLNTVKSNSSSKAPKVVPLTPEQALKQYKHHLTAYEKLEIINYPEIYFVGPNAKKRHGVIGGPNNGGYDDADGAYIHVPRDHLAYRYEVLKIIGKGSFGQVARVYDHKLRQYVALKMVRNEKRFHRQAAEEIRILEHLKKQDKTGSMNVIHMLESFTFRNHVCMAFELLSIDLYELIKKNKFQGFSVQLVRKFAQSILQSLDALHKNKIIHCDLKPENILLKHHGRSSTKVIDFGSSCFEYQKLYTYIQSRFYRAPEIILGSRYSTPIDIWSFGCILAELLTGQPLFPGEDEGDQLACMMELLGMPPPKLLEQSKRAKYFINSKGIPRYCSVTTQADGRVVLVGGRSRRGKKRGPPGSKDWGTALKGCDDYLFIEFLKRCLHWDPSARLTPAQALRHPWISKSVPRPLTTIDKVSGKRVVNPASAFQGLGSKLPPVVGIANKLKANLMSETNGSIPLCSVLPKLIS
# [15] = molecular target: T4, Dual specificity tyrosine-phosphorylation-regulated kinase 2 (Homo sapiens, UniProt Q92630); experiment: Inhibition of GST-tagged Dyrk2 (unknown origin) expressed in Escherichia coli using [33P]ATP[gammaP]/DYRKtide as substrate after 5 mins by liquid scintillation counting analysis
# T4 sequence (Q92630 whole entry): T2 sequence (whole entry)
# [16] = molecular target: T5, Dual specificity tyrosine-phosphorylation-regulated kinase 4 (Homo sapiens, UniProt Q9NR20); experiment: Inhibition of GST-tagged Dyrk4 (unknown origin) expressed in Escherichia coli using [33P]ATP[gammaP]/DYRKtide as substrate after 5 mins by liquid scintillation counting analysis
# T5 sequence (Q9NR20 whole entry): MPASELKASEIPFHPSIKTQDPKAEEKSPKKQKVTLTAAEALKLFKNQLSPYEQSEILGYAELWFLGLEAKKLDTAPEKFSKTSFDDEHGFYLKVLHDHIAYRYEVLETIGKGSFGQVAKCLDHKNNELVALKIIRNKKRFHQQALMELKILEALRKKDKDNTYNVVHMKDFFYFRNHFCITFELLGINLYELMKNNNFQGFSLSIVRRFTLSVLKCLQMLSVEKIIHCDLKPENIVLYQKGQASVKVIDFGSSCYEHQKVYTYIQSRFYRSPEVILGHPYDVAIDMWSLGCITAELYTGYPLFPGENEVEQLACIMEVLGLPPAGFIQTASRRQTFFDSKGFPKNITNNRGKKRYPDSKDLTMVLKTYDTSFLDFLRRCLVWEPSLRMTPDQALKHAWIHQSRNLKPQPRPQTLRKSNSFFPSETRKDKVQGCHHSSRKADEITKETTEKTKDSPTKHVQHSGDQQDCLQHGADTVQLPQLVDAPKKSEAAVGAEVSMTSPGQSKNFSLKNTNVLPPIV
# Insulin-like growth factor 1 receptor, sequence (P08069 31-736 limits assumed): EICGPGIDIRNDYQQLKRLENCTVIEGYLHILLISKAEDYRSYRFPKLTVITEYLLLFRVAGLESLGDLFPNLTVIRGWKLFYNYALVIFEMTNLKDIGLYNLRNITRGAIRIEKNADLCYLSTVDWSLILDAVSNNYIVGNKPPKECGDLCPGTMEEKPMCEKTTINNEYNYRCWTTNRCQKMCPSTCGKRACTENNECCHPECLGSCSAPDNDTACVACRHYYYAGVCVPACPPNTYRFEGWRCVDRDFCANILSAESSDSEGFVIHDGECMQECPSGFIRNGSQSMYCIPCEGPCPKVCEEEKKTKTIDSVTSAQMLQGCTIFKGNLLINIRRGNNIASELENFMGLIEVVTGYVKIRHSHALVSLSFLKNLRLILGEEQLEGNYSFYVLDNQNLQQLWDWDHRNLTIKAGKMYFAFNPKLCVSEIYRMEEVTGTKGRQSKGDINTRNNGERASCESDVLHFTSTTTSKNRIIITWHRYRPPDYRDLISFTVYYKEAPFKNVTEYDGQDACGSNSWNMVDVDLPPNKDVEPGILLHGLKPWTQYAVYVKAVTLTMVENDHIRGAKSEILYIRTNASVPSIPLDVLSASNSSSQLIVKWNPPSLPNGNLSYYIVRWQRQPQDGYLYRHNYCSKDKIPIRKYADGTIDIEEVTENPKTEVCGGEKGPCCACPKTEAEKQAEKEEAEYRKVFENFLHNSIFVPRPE
# Insulin-like growth factor 1 receptor, sequence (P08069 741-1367 limits assumed): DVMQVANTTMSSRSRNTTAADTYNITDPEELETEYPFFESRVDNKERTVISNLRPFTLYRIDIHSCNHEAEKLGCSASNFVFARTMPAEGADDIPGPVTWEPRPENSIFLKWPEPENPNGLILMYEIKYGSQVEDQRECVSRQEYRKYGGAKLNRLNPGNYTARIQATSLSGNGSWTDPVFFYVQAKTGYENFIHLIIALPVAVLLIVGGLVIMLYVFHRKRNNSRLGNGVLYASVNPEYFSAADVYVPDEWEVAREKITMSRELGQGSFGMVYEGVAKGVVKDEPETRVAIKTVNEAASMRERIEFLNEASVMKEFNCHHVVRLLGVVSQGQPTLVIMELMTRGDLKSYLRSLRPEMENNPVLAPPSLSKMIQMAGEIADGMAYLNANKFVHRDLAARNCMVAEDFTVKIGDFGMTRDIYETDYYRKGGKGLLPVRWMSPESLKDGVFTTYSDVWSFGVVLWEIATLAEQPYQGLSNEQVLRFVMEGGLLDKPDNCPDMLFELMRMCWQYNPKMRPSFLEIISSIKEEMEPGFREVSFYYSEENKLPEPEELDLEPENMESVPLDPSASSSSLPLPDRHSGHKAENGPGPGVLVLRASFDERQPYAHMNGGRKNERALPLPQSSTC
# T1 sequence (Q9Y463 whole entry): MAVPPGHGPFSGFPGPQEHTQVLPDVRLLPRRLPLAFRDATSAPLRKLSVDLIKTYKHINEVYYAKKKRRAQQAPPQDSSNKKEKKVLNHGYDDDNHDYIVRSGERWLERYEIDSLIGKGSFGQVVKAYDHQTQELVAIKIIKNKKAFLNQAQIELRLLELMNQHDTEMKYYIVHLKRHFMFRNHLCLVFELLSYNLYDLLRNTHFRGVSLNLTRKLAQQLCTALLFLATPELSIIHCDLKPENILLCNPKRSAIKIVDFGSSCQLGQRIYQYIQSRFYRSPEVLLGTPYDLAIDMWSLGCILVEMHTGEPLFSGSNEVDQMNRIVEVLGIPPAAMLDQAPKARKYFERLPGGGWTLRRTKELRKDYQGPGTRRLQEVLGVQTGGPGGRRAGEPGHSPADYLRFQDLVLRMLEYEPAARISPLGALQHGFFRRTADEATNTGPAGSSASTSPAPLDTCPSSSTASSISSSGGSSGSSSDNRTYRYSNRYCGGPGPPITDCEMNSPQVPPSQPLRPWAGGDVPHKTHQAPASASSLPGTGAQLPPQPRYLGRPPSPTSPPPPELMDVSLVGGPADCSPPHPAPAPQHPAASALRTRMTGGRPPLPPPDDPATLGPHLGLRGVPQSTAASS
SMILES,IC50 [1] [nM],IC50 [2] [nM],bioavailability [3] [%],IC50 [4] [nM],IC50 [5] [nM],hepatocyte CLint [6] [µL/min/1e6 cells],clearance [7] [mL/min/kg],other results
CS(=O)(=O)c1ccc(-c2nccc(-c3c[nH]c4cnccc34)n2)cc1,16900,> 100000,0,898,21,129,–,–
O=C(NC1CCCC1)c1ccc(-c2cc(-c3cc4c([nH]3)CCNC4=O)ccn2)cc1,–,–,–,–,43,–,–,–
C(=C\c1nccc(-c2c[nH]c3cnccc23)n1)/c1ccccc1,5180,46900,–,192,7,–,–,Activity [9]: inactive
Cc1nccc(-c2c[nH]c3cnccc23)n1,38400,> 100000,–,3070,17,–,–,–
Cc1nccc2c(-c3ccnc(-c4ccc(S(C)(=O)=O)cc4)n3)c[nH]c12,> 100000,> 29000,4,2120,14,9,24,–
c1cc2c(-c3ccnc4[nH]ccc34)c[nH]c2cn1,314,7990,–,378,3,–,–,–
Cc1nccc(-c2cn(Cc3ccccc3)c3cnccc23)n1,56700,> 100000,–,194,7,–,–,Activity [9]: inactive
COc1ccc2c(c1)[nH]c1c(C)nccc12 [HARMINE],–,–,–,–,–,–,–,IC50 [15]: 2000 nM; IC50 [16]: 74000 nM

# More lines, main results first:
IC50 [1] [nM],IC50 [2] [nM],bioavailability [3] [%],IC50 [4] [nM],IC50 [5] [nM],hepatocyte CLint [6] [µL/min/1e6 cells],clearance [7] [mL/min/kg],SMILES,other results
10500,72,–,–,4,6,–,COc1cc(N2CCN(C)CC2)ccc1Nc1nccc(-c2c[nH]c3cnc(C)cc23)n1,–
577,> 100000,–,453,2,13,179,CN1CCN(c2ccc(Nc3cc(-c4c[nH]c5cnccc45)ncn3)cc2)CC1,–
14800,> 100000,5,–,34,11,16,COc1cc(N2CCN(C(C)=O)CC2)ccc1Nc1cc(-c2cn(C)c3cnccc23)ncn1,solubility [8]: 53 µM
45900,67700,–,–,98,32,–,O=C(NC1CCCC1)c1ccc(-c2nccc(-c3c[nH]c4cnccc34)n2)cc1,–
33200,2410,13,9960,85,49,–,CN1CCN(c2ccc(Nc3cc(-c4c[nH]c5ccccc45)ncn3)cc2)CC1,clearance [10]: 42 mL/min/kg; Ratio IC50 [11]: 28
13700,3170,14,168,9,6,24,COc1cc(N2CCN(C)CC2)ccc1Nc1nccc(-c2cn(C)c3c(C)nccc23)n1,solubility [8]: 4 µM
1820,1490,–,85,4,21,–,COc1cc(N2CCN(C)CC2)ccc1Nc1nccc(-c2c[nH]c3cnccc23)n1,inhibition [12]: 90%; inhibition [13]: 92%; inhibition [14]: 83%
17400,51,0,83,5,< 5,38,COc1cc(N2CCN(C)CC2)ccc1Nc1nccc(-c2c[nH]c3c(C)nccc23)n1,–
14100,40500,–,–,16,9,239,COc1cc(N2CCN(C(C)=O)CC2)ccc1Nc1cc(-c2c[nH]c3cnccc23)ncn1,–
20,30,–,–,25,–,–,CN1CCN(c2ccc(Nc3ncc(Cl)c(-c4c[nH]c5cnccc45)n3)cc2)CC1,–
12300,34100,–,282,1,11,375,COc1cc(N2CCN(C)CC2)ccc1Nc1cc(-c2c[nH]c3cnccc23)ncn1,–
2000,965,–,–,9,< 1,137,COc1cc(N2CCN(C(C)=O)CC2)ccc1Nc1nccc(-c2c[nH]c3cnccc23)n1,–

# — ChEMBL document CHEMBL3421608, “Discovery and optimization of a novel series of Dyrk1B kinase inhibitors to explore a MEK resistance hypothesis” (J Med Chem, 2015)
